ChEMBL document CHEMBL1152814, “Novel cyano- and amidinobenzothiazole derivatives: synthesis, antitumor evaluation, and X-ray and quantitative structure-activity relationship (QSAR) analysis” (J Med Chem, 2009)
The source made the active and inactive calls. No cut-off for these calls is given here.

Key:
[1] = Antiproliferative activity against human WI38 cells after 72 hrs by MTT assay; assay type: cell-based; settings: WI-38, 72 h
How it was run: (§1)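 Monolayers in DMEM with 10% FBS, 2 mM L-glutamine, penicillin/streptomycin, 37 °C, 5% CO2. Seeded at 3 × 10³ to 6 × 10³ cells/well on day 0. Agents added the next day in five 10-fold dilutions (10^-8–10^-4 mol/L), with a DMSO solvent control (max 0.25%). MTT read at 570 nm after 72 h. Quadruplicate points, three experiments. IC50 is the concentration giving 50% growth inhibition.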

HeLa = test: Antiproliferative activity against human HeLa cells after 72 hrs by MTT assay; assay type: functional, cell-based; how it was run: as §1
MIA PaCa-2 = test: Antiproliferative activity against human MIAPaCa2 cells after 72 hrs by MTT assay; assay type: functional, cell-based; settings: MIA PaCa-2, 72 h; how it was run: as §1
SW-620 = test: Antiproliferative activity against human SW620 cells after 72 hrs by MTT assay; assay type: functional, cell-based; settings: SW-620, 72 h; how it was run: as §1
MCF7 = test: Antiproliferative activity against human MCF7 cells after 72 hrs by MTT assay; assay type: functional, cell-based; settings: MCF7, 72 h; how it was run: as §1
NCI-H460 [2] = test: Antiproliferative activity against human H460 cells after 72 hrs by MTT assay; assay type: functional, cell-based; settings: NCI-H460, 72 h; how it was run: as §1
HEp-2 = test: Antiproliferative activity against human Hep2 cells after 72 hrs by MTT assay; assay type: functional, cell-based; settings: HEp-2, 72 h; how it was run: as §1
NCI-H460 [3] = test: Cell cycle arrest in human H460 cells assessed as induction of G1 phase delay at 50 uM after 24 hrs using propidium iodide staining by FACS; assay type: functional, cell-based
How it was run: (§2)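 H 460 cells seeded at 2 × 10⁵/well and treated after overnight incubation with 5, 10 or 50 µM for 24 or 48 h. Attached and floating cells were pooled, fixed in 70% ethanol, treated with 0.2 µg/µL RNase A (37 °C, 15 min) and stained with 50 µg/mL propidium iodide. Flow cytometry counted 20000 events, in duplicate across two independent experiments.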

NCI-H460 [4] = test: Cell cycle arrest in human H460 cells assessed as induction of G2 phase delay at 50 uM after 24 hrs using propidium iodide staining by FACS; assay type: functional, cell-based; how it was run: as §2
NCI-H460 [5] = test: Cell cycle arrest in human H460 cells assessed as reduction of percentage of cells in S phase at 50 uM after 24 hrs using propidium iodide staining by FACS; assay type: functional, cell-based; how it was run: as §2
NCI-H460 [6] = test: Cell cycle arrest in human H460 cells assessed as induction of G1 phase delay at 50 uM after 48 hrs using propidium iodide staining by FACS; assay type: functional, cell-based; how it was run: as §2
NCI-H460 [7] = test: Cell cycle arrest in human H460 cells assessed as induction of G2 phase delay at 50 uM after 48 hrs using propidium iodide staining by FACS; assay type: functional, cell-based; how it was run: as §2
NCI-H460 [8] = test: Cell cycle arrest in human H460 cells assessed as reduction of percentage of cells in S phase at 50 uM after 48 hrs using propidium iodide staining by FACS; assay type: functional, cell-based; how it was run: as §2
NCI-H460 [9] = test: Cell cycle arrest in human H460 cells assessed as increase in percentage of cells in G1 phase at 10 uM after 24 hrs using propidium iodide staining by FACS; assay type: functional, cell-based; how it was run: as §2
NCI-H460 [10] = test: Cell cycle arrest in human H460 cells assessed as increase in percentage of cells in G1 phase at 10 uM after 48 hrs using propidium iodide staining by FACS; assay type: functional, cell-based; how it was run: as §2
NCI-H460 [11] = test: Cell cycle arrest in human H460 cells assessed as reduction of percentage of cells in S phase at 5 to 50 uM after 24 hrs using propidium iodide staining by FACS; assay type: functional, cell-based; how it was run: as §2
NCI-H460 [12] = test: Cell cycle arrest in human H460 cells assessed as reduction of percentage of cells in S phase at 5 to 50 uM after 48 hrs using propidium iodide staining by FACS; assay type: functional, cell-based; how it was run: as §2
NCI-H460 [13] = test: Induction of apoptosis in human H460 cells assessed as late apoptotic cells at 50 uM after 48 hrs using annexin V staining by FACS; assay type: functional
How it was run: (§3)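 H 460 cells seeded at 2 × 10⁵/well and exposed for 48 h (5, 10 or 50 µM) against a vehicle control. Floating and attached cells were pooled and washed in binding buffer (10 mM HEPES, 140 mM NaCl, 2.5 mM CaCl2, pH 7.4). They were stained 20 min with annexin V Alexa Fluor 488 and 1 µg/mL 7-AAD, then read by flow cytometry. Quadrants: viable, early apoptotic, late apoptotic.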

NCI-H460 [14] = test: Induction of apoptosis in human H460 cells assessed as early apoptotic cells at 50 uM after 48 hrs using annexin V staining by FACS; assay type: functional; how it was run: as §3
NCI-H460 [15] = test: Induction of apoptosis in human H460 cells assessed as viable cells at 50 uM after 48 hrs using annexin V staining by FACS; assay type: functional; settings: NCI-H460, 48 h, read-out: Activity; how it was run: as §3
NCI-H460 [16] = test: Induction of apoptosis in human H460 cells assessed as late apoptotic cells after 48 hrs using annexin V staining by FACS; assay type: functional, cell-based; how it was run: as §3
NCI-H460 [17] = test: Induction of apoptosis in human H460 cells assessed as early apoptotic cells after 48 hrs using annexin V staining by FACS; assay type: functional, cell-based; how it was run: as §3
NCI-H460 [18] = test: Induction of apoptosis in human H460 cells assessed as viable cells after 48 hrs using annexin V staining by FACS; assay type: functional, cell-based; how it was run: as §3

Compound | IC50 (HeLa) | IC50 (MIA PaCa-2) | IC50 (SW-620) | IC50 (MCF7) | IC50 (NCI-H460 [2]) | IC50 [1] | other results
Cc1cccc(Nc2nc3ccc(C#N)cc3s2)n1 | 8 µM | 6 µM | 4 µM | 8 µM |  | > 10 µM | IC50 (HEp-2): > 10 µM
Cc1ccc(Nc2nc3ccc(C(=N)NC(C)C)cc3s2)nc1.Cl.Cl | 12 µM | 14 µM | 12 µM | 8 µM | 15 µM | 31 µM | Activity (NCI-H460 [3]): Active; Activity (NCI-H460 [4]): Active; Activity (NCI-H460 [5]): Active; Activity (NCI-H460 [6]): Active; Activity (NCI-H460 [7]): Active; Activity (NCI-H460 [8]): Active; Activity (NCI-H460 [9]): inactive; Activity (NCI-H460 [10]): inactive; Activity (NCI-H460 [11]): Active; Activity (NCI-H460 [12]): Active; Activity (NCI-H460 [13]): 2.39%; Activity (NCI-H460 [14]): 13.58%; viability at 50 µM (NCI-H460 [15]): 83.2%; Activity (NCI-H460 [16]): Dose-dependent effect; Activity (NCI-H460 [17]): Dose-dependent effect; Activity (NCI-H460 [18]): Dose-dependent effect
CC(C)NC(=N)c1ccc(Nc2nc3ccc(C(=N)NC(C)C)cc3s2)cc1 | 18 µM | 30 µM | 18 µM | 6 µM | 16 µM | 92 µM | 
N#Cc1ccc2nc(Nc3ncccn3)sc2c1 | 5 µM | 3 µM | 9 µM | 7 µM |  | ≥ 10 µM | IC50 (HEp-2): 5 µM
CC(C)NC(=N)c1ccc2nc(NC(=O)c3ccccc3Cl)sc2c1 | 23 µM | 45 µM | 45 µM | 16 µM | 59 µM | 61 µM | 
Cc1cccnc1Nc1nc2ccc(C#N)cc2s1 | > 10 µM | 3 µM | 3 µM | > 10 µM |  | 2.3 µM | IC50 (HEp-2): > 10 µM

The remaining compounds from weak to strong by IC50 (HeLa), led by results:

IC50 (HeLa) | IC50 (MIA PaCa-2) | IC50 (SW-620) | IC50 (MCF7) | IC50 (NCI-H460 [2]) | Compound | IC50 [1] | other results
9 µM | 12 µM | 13 µM | 5 µM | 15 µM | CC(C)NC(=N)c1ccc2nc(Nc3ccc(Cl)cn3)sc2c1 | 17 µM | 
9 µM | 17 µM | 17 µM | 13 µM | 16 µM | CC(C)NC(=N)c1ccc(C(=O)Nc2nc3ccccc3s2)cc1 | 16 µM | 
5 µM | 3 µM | 5 µM | 2 µM | 2 µM | Cc1cccnc1Nc1nc2ccc(C(=N)NC(C)C)cc2s1 | 14 µM | 
3 µM | 3 µM | 2 µM | 2 µM | 2 µM | Cc1cccnc1Nc1nc2ccc(C3=NCCN3)cc2s1 |  | 
1 µM | 1.6 µM | 1.3 µM | 1.4 µM | 1.5 µM | Clc1ccc(Nc2nc3ccc(C4=NCCN4)cc3s2)nc1 | 1 µM | 
